Laboratory results: paper PMC2791397 (Biochimica et biophysica acta, 2009)

Assays:
[1] = tested on: Imidazoleglycerol-phosphate dehydratase (His3p); conditions: cited from earlier work
yeast cells = test: Cellular growth in the presence of varying concentrations of 3-AT; assay type: cell-based, budding yeast Saccharomyces cerevisiae; conditions: 30°C, three to five days
In short: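 BY4742-background strains (MATα his3Δ1 leu2Δ0 lys2Δ0 ura3Δ0; isogenic MATa dot1Δ or hmt1Δ) made HIS+ by transformation with a 1.75 kb HIS3 fragment. GCN5 deleted with a gcn5::hisG-URA3-hisG fragment. Log-phase cells from rich medium were serially diluted, spotted onto SC –His plates containing varying 3-AT concentrations, and scored for growth.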

Hmt1p = Hmt1p (Saccharomyces cerevisiae, UniProt P38074); test: Kinetic studies of Hmt1p-mediated H4 peptide methylation; assay type: biochemical, budding yeast Saccharomyces cerevisiae; conditions: peptide 0.01 to 10 μM, 3.3 μM 3H-SAM, app. 25 ng GST-Hmt1p, pH 8.0, 30°C, 3 min; Hanes/Wolffe plot; average, n ranging from 2 to 8
Chain of Hmt1p (P38074 whole entry): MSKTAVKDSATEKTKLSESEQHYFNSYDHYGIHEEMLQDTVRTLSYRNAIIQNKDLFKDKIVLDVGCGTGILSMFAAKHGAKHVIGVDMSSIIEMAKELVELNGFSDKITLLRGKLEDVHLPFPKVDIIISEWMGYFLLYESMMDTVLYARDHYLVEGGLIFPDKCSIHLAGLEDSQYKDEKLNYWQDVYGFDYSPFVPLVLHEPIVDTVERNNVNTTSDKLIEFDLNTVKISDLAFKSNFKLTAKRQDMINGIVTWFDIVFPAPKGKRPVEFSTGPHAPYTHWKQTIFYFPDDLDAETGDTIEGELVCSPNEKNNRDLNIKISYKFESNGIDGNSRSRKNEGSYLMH

| Molecule | inhibition of Imidazoleglycerol-phosphate dehydratase [1] | sensitivity to 3-AT, dot1 deletion (yeast cells; dot1! cells, SC -His plates) | sensitivity to 3-AT, gcn5 deletion (yeast cells; gcn5! cells, SC -His plates) | resistance to 3-AT, gcn5 hmt1 double knockout (yeast cells; gcn5! hmt1! cells vs gcn5! strain, SC -His plates) | sensitivity to 3-AT, hmt1 deletion (yeast cells; hmt1! cells, 20- and 40-mM 3-AT plates, SC -His) | Km (Hmt1p) [µM] |
| --- | --- | --- | --- | --- | --- | --- |
| Nc1nc[nH]n1 [3-AT, 3-amino-1,2,4-triazole] | competitive inhibitor | did not have an obvious effect | hypersensitive | significantly higher resistance to 3-AT | sustain higher concentrations of 3-AT |  |
| Ac.K8: synthetic histone H4 peptide (residues 1–18) with acetyllysine at position 8 |  |  |  |  |  | 0.059 ± 0.02 |
